Assay results reported in ChEMBL document CHEMBL1134616, “Novel 7-oxyiminomethyl derivatives of camptothecin with potent in vitro and in vivo antitumor activity” (J Med Chem, 2001).

Columns and labels:
[1] = system: NCI-H460; test: Percentage of body weight loss in CD1 mice with human Non-Small-Cell tumor at a oral dose of 4 mg/kg
[2] = system: NCI-H460; test: Complete response in CD1 mice with human Non-Small-Cell tumor at a oral dose of 1 mg/kg; type: functional
Outline: (§1)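 Nude athymic CD1 mice, 8–10 weeks old, carrying serially passaged human lung tumor fragments implanted s.c. in both flanks. Oral dosing in 10 mL/kg on a q4dx4 schedule, begun once tumors were visible but not yet measurable. Complete response means no detectable tumor for at least 10 days after the end of treatment.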

[3] = system: NCI-H460; test: Log 10 cell kill induced by treatment in CD1 mice with human Non-Small-Cell tumor at a oral dose of 3 mg/kg; type: functional
Outline: (§2)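 Nude athymic CD1 mice, 8–10 weeks, carrying s.c. human lung tumor fragments in both flanks. Given per os on a q4dx4 schedule at 10 mL/kg, starting when tumors were visible but not measurable. Volume = d²×D/2. Log10 cell kill = T−C/3.32 × tumor doubling time, where T and C are the days for treated and control tumors to reach a mean volume of 1000 mm³.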

[4] = system: NCI-H460; test: Log 10 cell kill induced by treatment in CD1 mice with human Non-Small-Cell tumor at a oral dose of 2 mg/kg; type: functional
Outline: as §2

[5] = Cytotoxicity against human non-small-cell lung carcinoma cell line H460 (NSCLC-H460); type: functional, cell-based
Outline: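 Logarithmically growing cells were seeded in duplicate, exposed to drug for 1 h starting 24 h after seeding, and counted by Coulter counter 72 h after exposure. Drug was dissolved in DMSO before dilution. The IC50 is the concentration giving a 50% decrease in growth relative to untreated control.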

[6] = system: NCI-H460; test: Percentage inhibition of tumor volume in treated versus control mice against human Non-Small-Cell tumor xenograft at a oral dose of 3 mg/kg; type: functional; conditions: Mus musculus
Outline: (§3)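 Nude athymic CD1 mice, 8–10 weeks old, with human lung tumor fragments implanted s.c. in both flanks. Oral dosing in 10 mL/kg, q4dx4, started when tumors were visible but not measurable. Tumor volume = d²×D/2 from caliper diameters. Percent inhibition of treated versus control volume taken 7–10 days after the last dose. Volumes compared by Student's t test, P<0.05.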

[7] = Percentage of body weight loss in CD1 mice with human Non-Small-Cell tumor at a oral dose of 4 mg/kg; type: functional, Mus musculus
Outline: (§4)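 Nude athymic CD1 mice, 8–10 weeks old, bearing s.c. human lung tumor xenografts in both flanks. Given oral drug in 10 mL/kg on a q4dx4 schedule, beginning when tumors were visible but not measurable. Read-out is percent body weight loss after drug treatment.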

[8] = Log 10 cell kill induced by treatment in CD1 mice with human Non-Small-Cell tumor at a oral dose of 2 mg/kg
[9] = Complete response in mice with lung carcinoma LX-1 at a oral dose of 3 mg/kg; type: functional, Mus musculus
Outline: as §1

[10] = system: NCI-H460; test: Percentage of body weight loss in CD1 mice with human Non-Small-Cell tumor at a oral dose of 2 mg/kg; type: functional
Outline: as §4

[11] = system: NCI-H460; test: No. of dead mice/ total No. of mice in CD1 mice with human Non-Small-Cell tumor at a oral dose of 1 mg/kg; type: ADME, organism-based; set-up: dose 1 mg/kg, route oral; conditions: in vivo
Outline: (§5)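 Human lung tumor s.c. xenografts (fragments, both flanks) in nude athymic CD1 mice aged 8–10 weeks. Oral q4dx4 dosing at 10 mL/kg, begun when tumors were visible but not measurable. Toxicity is recorded as the number of dead mice over the total number of treated mice.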

[12] = system: NCI-H460; test: No. of dead mice/ total No. of mice with human Non-Small-Cell tumor at a oral dose of 2 mg/kg; type: ADME, organism-based; set-up: dose 2 mg/kg, route oral; conditions: in vivo
Outline: as §5

[13] = system: NCI-H460; test: Percentage inhibition of tumor volume in treated versus control mice against human Non-Small-Cell tumor xenograft at a oral dose of 2 mg/kg; type: functional; conditions: Mus musculus
Outline: as §3

[14] = system: NCI-H460; test: Percentage of body weight loss in CD1 mice with human Non-Small-Cell tumor at a oral dose of 1 mg/kg; type: functional
Outline: as §4

[15] = Percentage inhibition of tumor volume in treated versus control mice against human Non-Small-Cell tumor xenograft at a oral dose of 4 mg/kg; type: functional; conditions: Mus musculus
Outline: as §3

[16] = system: NCI-H460; test: Percentage inhibition of tumor volume in treated versus control mice against human Non-Small-Cell tumor xenograft at a oral dose of 1 mg/kg; type: functional; conditions: Mus musculus
Outline: as §3

[17] = system: NCI-H460; test: Complete response in CD1 mice with human Non-Small-Cell tumor at a oral dose of 3 mg/kg; type: functional
Outline: as §1

[18] = No. of dead mice/ total No. of mice in mice with lung carcinoma LX-1 at a oral dose of 3 mg/kg; type: ADME, organism-based; set-up: dose 3 mg/kg, route oral; conditions: mouse, in vivo
Outline: as §5

[19] = system: NCI-H460; test: Complete response in CD1 mice with human Non-Small-Cell tumor at a oral dose of 2 mg/kg; type: functional
Outline: as §1

[20] = system: NCI-H460; test: No. of dead mice/ total No. of mice with human Non-Small-Cell tumor at a oral dose of 3 mg/kg; type: ADME, organism-based; set-up: dose 3 mg/kg, route oral; conditions: in vivo
Outline: as §5

[21] = Percentage of body weight loss in mice with lung carcinoma LX-1 at a oral dose of 3 mg/kg; type: functional, Mus musculus
Outline: as §4

[22] = Percentage inhibition of tumor volume mice with lung carcinoma LX-1 at a oral dose of 3 mg/kg; type: functional; conditions: Mus musculus
Outline: as §3

[23] = Complete response in CD1 mice with human Non-Small-Cell tumor at a oral dose of 4 mg/kg; type: functional, Mus musculus
Outline: as §1

[24] = Log 10 cell kill induced by treatment in mice with lung carcinoma LX-1 at a oral dose of 3 mg/kg; type: functional, Mus musculus
Outline: as §2

[25] = system: NCI-H460; test: Log 10 cell kill induced by treatment iin CD1 mice with human Non-Small-Cell tumor at a oral dose of 1 mg/kg; type: functional
Outline: as §2

Compound `CC[C@@]1(O)C(=O)OCc2c1cc1n(c2=O)Cc2c-1nc1ccccc1c2/C=N/OC(C)(C)C` [GIMATECAN] has a BWL [1] of 23%, a CR [2] of 0 and an LCK [3] of 2.5. For the same compound, the LCK [4] was 2.4, the IC50 [5] was 15 nM and the inhibition in vivo at 3 mg/kg [6] was 100%. The BWL [7] was 5%, the LCK [8] was 2.4 and the CR [9] was 8. For the same compound, the BWL [10] was 1%, the Toxicity [11] was 0 and the Toxicity [12] was 0. For the same compound, the inhibition in vivo at 2 mg/kg [13] was 99%, the BWL [14] was 0% and the inhibition in vivo at 4 mg/kg [15] was 99%. It also gave an inhibition in vivo at 1 mg/kg [16] of 90%, a CR [17] of 8 and a Toxicity [18] of 0. For the same compound, the CR [19] was 5, the Toxicity [20] was 2 and the BWL [21] was 11%. For the same compound, the inhibition in vivo at 3 mg/kg [22] was 100%, the CR [23] was 4 and the LCK [24] was 5.3. The LCK [25] was 1.4.
